Reference: ChEMBL document CHEMBL2417544, “Design, synthesis and biological evaluation of azithromycin glycosyl derivatives as potential antibacterial agents” (2013)
In brackets after ≈: the same amount, converted by molar mass.

Key:
Format in all cases: functional
[1] = system: Streptococcus pneumoniae; assay: Antibacterial activity against Streptococcus pneumoniae 943 by standard dilution assay
Summary of the method: (§1)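 Broth dilution MIC per NCCLS guidance. Compounds dissolved in DMSO, serially diluted in growth medium, inoculated and incubated at 35 °C. MIC80 taken as the first well showing roughly 80% less growth than the drug-free well. Each test run three times; values are means of replicates.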

[2] = system: Staphylococcus aureus; assay: Antibacterial activity against Staphylococcus aureus ATCC 25923 by standard dilution assay
Summary of the method: (§2)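 Broth dilution MIC per NCCLS guidance. Compounds dissolved in DMSO, serially diluted in growth medium, inoculated and incubated at 35 °C. MIC80 read as the first well with about 80% less growth than the drug-free well. Erythromycin and azithromycin were run as positive controls. Each test was done three times, and values are means of the replicates.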

[3] = system: Escherichia coli; assay: Antibacterial activity against Escherichia coli 236 by standard dilution assay; summary of the method: as §1
[4] = system: Escherichia coli; assay: Antibacterial activity against Escherichia coli ATCC 25922 by standard dilution assay; summary of the method: as §1
[5] = system: Streptococcus pyogenes; assay: Antibacterial activity against Streptococcus pyogenes 447 by standard dilution assay; summary of the method: as §1
[6] = system: Staphylococcus aureus; assay: Ratio of erythromycin A MIC80 to compound MIC80 for methicillin-susceptible Staphylococcus aureus MSSA-1
Summary of the method: (§3)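 Ratio of the reference macrolide's MIC80 (azithromycin or erythromycin A, tested in parallel) to the compound's MIC80. Both come from the same NCCLS broth dilution run: DMSO stocks serially diluted in medium, inoculated, 35 °C. MIC80 is the first well with about 80% lower growth than the drug-free control. Triplicate tests, means used.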

[7] = system: Streptococcus pneumoniae; assay: Antibacterial activity against Streptococcus pneumoniae 746 by standard dilution assay; summary of the method: as §1
[8] = system: Staphylococcus aureus; assay: Antibacterial activity against methicillin-resistant Staphylococcus aureus MRSA-1 by standard dilution assay; summary of the method: as §2
[9] = system: Staphylococcus aureus; assay: Antibacterial activity against methicillin-susceptible Staphylococcus aureus MSSA-1 by standard dilution assay; summary of the method: as §2
[10] = system: Streptococcus pneumoniae; assay: Ratio of erythromycin A MIC80 to compound MIC80 for Streptococcus pneumoniae 943; summary of the method: as §3
[11] = system: Streptococcus pneumoniae; assay: Ratio of erythromycin A MIC80 to compound MIC80 for Streptococcus pneumoniae 746; summary of the method: as §3
[12] = system: Streptococcus pneumoniae; assay: Ratio of azithromycin MIC80 to compound MIC80 for Streptococcus pneumoniae 943; summary of the method: as §3

Compound	MIC80 [1] [µg/mL]	MIC80 [2] [µg/mL]	MIC80 [3] [µg/mL]	MIC80 [4] [µg/mL]	MIC80 [5] [µg/mL]	Ratio [6]	MIC80 [7] [µg/mL]	MIC80 [8] [µg/mL]	MIC80 [9] [µg/mL]	Ratio [10]	Ratio [11]	Ratio [12]
CC[C@H]1OC(=O)[C@H](C)[C@@H](O[C@H]2C[C@@](C)(OC)[C@@H](OC(=O)NCCO[C@@H]3O[C@@H](C)[C@H](O)[C@@H](O)[C@H]3O)[C@H](C)O2)[C@H](C)[C@@H](O[C@@H]2O[C@H](C)C[C@H](N(C)C)[C@H]2O)[C@](C)(O)C[C@@H](C)CN(C)[C@H](C)[C@H]2OC(=O)O[C@@]21C	4 (≈ 3.97 µM)	16 (≈ 15.9 µM)	128 (≈ 127 µM)	128 (≈ 127 µM)	64 (≈ 63.5 µM)	8	8 (≈ 7.93 µM)	8 (≈ 7.93 µM)	2 (≈ 1.98 µM)	–	–	–
CC[C@H]1OC(=O)[C@H](C)[C@@H](O[C@H]2C[C@@](C)(OC)[C@@H](OC(=O)NCCO[C@@H]3O[C@H](CO)[C@@H](O)[C@H]3O)[C@H](C)O2)[C@H](C)[C@@H](O[C@@H]2O[C@H](C)C[C@H](N(C)C)[C@H]2O)[C@](C)(O)C[C@@H](C)CN(C)[C@H](C)[C@H]2OC(=O)O[C@@]21C	4 (≈ 4.02 µM)	4 (≈ 4.02 µM)	64 (≈ 64.4 µM)	128 (≈ 129 µM)	64 (≈ 64.4 µM)	–	8 (≈ 8.05 µM)	8 (≈ 8.05 µM)	8 (≈ 8.05 µM)	–	–	–
CC[C@H]1OC(=O)[C@H](C)[C@@H](O[C@H]2C[C@@](C)(OC)[C@@H](OC(=O)NCCO[C@@H]3O[C@H](CO)[C@@H](O)[C@H](O)[C@@H]3O)[C@H](C)O2)[C@H](C)[C@@H](O[C@@H]2O[C@H](C)C[C@H](N(C)C)[C@H]2O)[C@](C)(O)C[C@@H](C)CN(C)[C@H](C)[C@H]2OC(=O)O[C@@]21C	4 (≈ 3.91 µM)	8 (≈ 7.81 µM)	64 (≈ 62.5 µM)	128 (≈ 125 µM)	32 (≈ 31.2 µM)	–	4 (≈ 3.91 µM)	8 (≈ 7.81 µM)	8 (≈ 7.81 µM)	–	–	–
CC[C@H]1OC(=O)[C@H](C)[C@@H](O[C@H]2C[C@@](C)(OC)[C@@H](OC(=O)NCCO[C@@H]3O[C@H](CO)[C@@H](O[C@@H]4O[C@H](CO)[C@@H](O)[C@H](O)[C@H]4O)[C@H](O)[C@H]3O)[C@H](C)O2)[C@H](C)[C@@H](O[C@@H]2O[C@H](C)C[C@H](N(C)C)[C@H]2O)[C@](C)(O)C[C@@H](C)CN(C)[C@H](C)[C@H]2OC(=O)O[C@@]21C	8 (≈ 6.74 µM)	16 (≈ 13.5 µM)	128 (≈ 108 µM)	256 (≈ 216 µM)	64 (≈ 53.9 µM)	–	16 (≈ 13.5 µM)	32 (≈ 27 µM)	32 (≈ 27 µM)	–	–	–
CC[C@H]1OC(=O)[C@H](C)[C@@H](O[C@H]2C[C@@](C)(OC)[C@@H](O)[C@H](C)O2)[C@H](C)[C@@H](O[C@@H]2O[C@H](C)C[C@H](N(C)C)[C@H]2O)[C@](C)(O)C[C@@H](C)CN(C)[C@H](C)[C@@H](O)[C@]1(C)O [AZITHROMYCIN]	4 (≈ 5.34 µM)	16 (≈ 21.4 µM)	256 (≈ 342 µM)	256 (≈ 342 µM)	32 (≈ 42.7 µM)	–	8 (≈ 10.7 µM)	16 (≈ 21.4 µM)	2 (≈ 2.67 µM)	–	–	–
CC[C@H]1OC(=O)[C@H](C)[C@@H](O[C@H]2C[C@@](C)(OC)[C@@H](OC(=O)NCCO[C@@H]3OC[C@@H](O)[C@H](O)[C@H]3O)[C@H](C)O2)[C@H](C)[C@@H](O[C@@H]2O[C@H](C)C[C@H](N(C)C)[C@H]2O)[C@](C)(O)C[C@@H](C)CN(C)[C@H](C)[C@H]2OC(=O)O[C@@]21C	2 (≈ 2.01 µM)	8 (≈ 8.05 µM)	64 (≈ 64.4 µM)	256 (≈ 257 µM)	16 (≈ 16.1 µM)	–	4 (≈ 4.02 µM)	16 (≈ 16.1 µM)	16 (≈ 16.1 µM)	–	–	–
CC[C@H]1OC(=O)[C@H](C)[C@@H](O[C@H]2C[C@@](C)(OC)[C@@H](OC(=O)NCCO[C@@H]3O[C@H](CO)[C@H](O)[C@H](O)[C@H]3O)[C@H](C)O2)[C@H](C)[C@@H](O[C@@H]2O[C@H](C)C[C@H](N(C)C)[C@H]2O)[C@](C)(O)C[C@@H](C)CN(C)[C@H](C)[C@H]2OC(=O)O[C@@]21C	1 (≈ 0.976 µM)	32 (≈ 31.2 µM)	128 (≈ 125 µM)	128 (≈ 125 µM)	64 (≈ 62.5 µM)	–	2 (≈ 1.95 µM)	32 (≈ 31.2 µM)	4 (≈ 3.91 µM)	8	8	4
CC[C@H]1OC(=O)[C@H](C)[C@@H](O[C@H]2C[C@@](C)(OC)[C@@H](OC(=O)NCCO[C@@H]3O[C@H](CO)[C@@H](O[C@H]4O[C@H](CO)[C@@H](O)[C@H](O)[C@H]4O)[C@H](O)[C@H]3O)[C@H](C)O2)[C@H](C)[C@@H](O[C@@H]2O[C@H](C)C[C@H](N(C)C)[C@H]2O)[C@](C)(O)C[C@@H](C)CN(C)[C@H](C)[C@H]2OC(=O)O[C@@]21C	8 (≈ 6.74 µM)	32 (≈ 27 µM)	128 (≈ 108 µM)	256 (≈ 216 µM)	32 (≈ 27 µM)	–	16 (≈ 13.5 µM)	16 (≈ 13.5 µM)	16 (≈ 13.5 µM)	–	–	–
CC[C@H]1OC(=O)[C@H](C)[C@@H](O[C@H]2C[C@@](C)(OC)[C@@H](OC(=O)NCCO[C@@H]3O[C@H](CO)[C@@H](O)[C@H](O)[C@H]3O)[C@H](C)O2)[C@H](C)[C@@H](O[C@@H]2O[C@H](C)C[C@H](N(C)C)[C@H]2O)[C@](C)(O)C[C@@H](C)CN(C)[C@H](C)[C@H]2OC(=O)O[C@@]21C	1 (≈ 0.976 µM)	8 (≈ 7.81 µM)	64 (≈ 62.5 µM)	128 (≈ 125 µM)	16 (≈ 15.6 µM)	8	2 (≈ 1.95 µM)	16 (≈ 15.6 µM)	2 (≈ 1.95 µM)	8	8	4
CC[C@H]1OC(=O)[C@H](C)[C@@H](O[C@H]2C[C@@](C)(OC)[C@@H](O)[C@H](C)O2)[C@H](C)[C@@H](O[C@@H]2O[C@H](C)C[C@H](N(C)C)[C@H]2O)[C@](C)(O)C[C@@H](C)C(=O)[C@H](C)[C@@H](O)[C@]1(C)O [ERYTHROMYCIN]	8 (≈ 10.9 µM)	16 (≈ 21.8 µM)	256 (≈ 349 µM)	256 (≈ 349 µM)	32 (≈ 43.6 µM)	–	16 (≈ 21.8 µM)	16 (≈ 21.8 µM)	16 (≈ 21.8 µM)	–	–	–
